Reference: ChEMBL document CHEMBL5113397, “Identification, optimization, and biological evaluation of 3-O-β-chacotriosyl ursolic acid derivatives as novel SARS-CoV-2 entry inhibitors by targeting the prefusion state of spike protein” (Eur J Med Chem, 2022)
The source made the active and inactive calls. The rule behind the calls is not given here.

Tests used:
SARS-CoV-2 [1] = assay: Antiviral activity against pseudovirus SARS-CoV-2 spike protein infected human HEK293T cells overexpressing ACE2 assessed as inhibition on pseudovirus infection at 10 uM incubated for 48 hrs by luciferase assay; type: functional; settings: Severe acute respiratory syndrome coronavirus 2, HEK-293T
How it was run: (§1)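 S plasmid (wild type, or E484K, D614G or N501Y mutant) transfected into 293T cells; PsV-containing supernatant harvested at 48 h. 293T-ACE2 cells seeded 24 h ahead, then given an equal-volume mix of compound dilutions and PsV supernatant for 48 h. Cells lysed and luciferase activity quantified. Mean ± SD of three experiments.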

SARS-CoV-2 [2] = assay: Antiviral activity against pseudovirus SARS-CoV-2 spike protein infected human HEK293T cells overexpressing ACE2 assessed as inhibition on pseudovirus infection at 40 uM incubated for 48 hrs by luciferase assay; type: functional; settings: Severe acute respiratory syndrome coronavirus 2, HEK-293T; how it was run: as §1
[3] = Selectivity index, ratio of CC50 for cytotoxicity against human HEK293T cells overexpressing human ACE2 to EC50 for antiviral activity against SARS-CoV-2 VSV-G pseudotyped virus infected human HEK293T cells overexpressing ACE2; type: toxicity, cell-based; settings: read-out: Ratio CC50/EC50
SARS-CoV-2 [4] = assay: Antiviral activity against SARS-CoV-2 VSV-G pseudotyped virus infected human HEK293T cells overexpressing ACE2 incubated for 48 hrs by luciferase assay; type: functional, organism-based; settings: Severe acute respiratory syndrome coronavirus 2, HEK-293T
SARS-CoV-2 [5] = assay: Antiviral activity against pseudotyped spike protein mutant B.1.351 SARS-CoV-2 Beta variant infected human HEK293T cells overexpressing ACE2 assessed as inhibition on viral entry incubated for 48 hrs by luciferase assay; type: functional, organism-based, Severe acute respiratory syndrome coronavirus 2
SARS-CoV-2 [6] = assay: Antiviral activity against pseudovirus SARS-CoV-2 spike protein with N501Y mutant infected human HEK293T cells overexpressing ACE2 assessed as inhibition on pseudovirus infection at 5 to 40 uM incubated for 48 hrs by luciferase assay; type: functional, organism-based; settings: Severe acute respiratory syndrome coronavirus 2, dose 5-40 µM; how it was run: as §1
SARS-CoV-2 [7] = assay: Antiviral activity against pseudovirus SARS-CoV-2 spike protein with E484K mutant infected human HEK293T cells overexpressing ACE2 assessed as inhibition on pseudovirus infection at 5 to 40 uM incubated for 48 hrs by luciferase assay; type: functional, organism-based; settings: Severe acute respiratory syndrome coronavirus 2, dose 5-40 µM; how it was run: as §1
SARS-CoV-2 [8] = assay: Antiviral activity against pseudovirus SARS-CoV-2 spike protein mutant Omicron variant infected human HEK293T cells overexpressing ACE2 assessed as inhibition on viral entry incubated for 48 hrs by luciferase assay; type: functional, organism-based, Severe acute respiratory syndrome coronavirus 2
SARS-CoV-2 [9] = assay: Antiviral activity against pseudovirus spike protein mutant B.1.617.2 SARS-CoV-2 Delta variant infected human HEK293T cells overexpressing ACE2 assessed as inhibition on viral entry incubated for 48 hrs by luciferase assay; type: functional, organism-based, Severe acute respiratory syndrome coronavirus 2
SARS-CoV-2 [10] = assay: Antiviral activity against pseudovirus SARS-CoV-2 spike protein with D614G mutant infected human HEK293T cells overexpressing ACE2 assessed as inhibition on pseudovirus infection at 5 to 40 uM incubated for 48 hrs by luciferase assay; type: functional, organism-based; settings: Severe acute respiratory syndrome coronavirus 2, dose 5-40 µM; how it was run: as §1
SARS-CoV-2 [11] = assay: Antiviral activity against pseudotyped spike protein mutant B.1.1.7 SARS-CoV-2 Alpha variant infected human HEK293T cells overexpressing ACE2 assessed as inhibition on viral entry incubated for 48 hrs by luciferase assay; type: functional, organism-based, Severe acute respiratory syndrome coronavirus 2
SARS-CoV-2 [12] = assay: Antiviral activity against pseudovirus SARS-CoV-2 spike protein infected human HEK293T cells overexpressing ACE2 assessed as inhibition on pseudovirus infection incubated for 48 hrs by luciferase assay; type: functional, organism-based; settings: Severe acute respiratory syndrome coronavirus 2, HEK-293T; how it was run: as §1
SARS-CoV-2 [13] = assay: Antiviral activity against pseudotyped spike protein mutant P.10 SARS-CoV-2 Gamma variant infected human HEK293T cells overexpressing ACE2 assessed as inhibition on viral entry incubated for 48 hrs by luciferase assay; type: functional, organism-based, Severe acute respiratory syndrome coronavirus 2

Row | Compound | inhibition at 10 µM (SARS-CoV-2 [1]) [%] | inhibition at 40 µM (SARS-CoV-2 [2]) [%] | EC50 (SARS-CoV-2 [12]) [µM] | also measured
1 | C[C@H]1[C@H](C)CC[C@]2(C(=O)Nc3ccc4c(cnn4C)c3)CC[C@]3(C)C(=CC[C@@H]4[C@@]5(C)CC[C@H](O[C@@H]6O[C@H](CO)[C@@H](O[C@@H]7O[C@@H](C)[C@H](O)[C@@H](O)[C@H]7O)[C@H](O)[C@H]6O[C@@H]6O[C@@H](C)[C@H](O)[C@@H](O)[C@H]6O)C(C)(C)[C@@H]5CC[C@]43C)[C@H]12 | 51.9 | 41.1 | – | –
2 | C[C@H]1[C@H](C)CC[C@]2(C(=O)Nc3ccc4sccc4c3)CC[C@]3(C)C(=CC[C@@H]4[C@@]5(C)CC[C@H](O[C@@H]6O[C@H](CO)[C@@H](O[C@@H]7O[C@@H](C)[C@H](O)[C@@H](O)[C@H]7O)[C@H](O)[C@H]6O[C@@H]6O[C@@H](C)[C@H](O)[C@@H](O)[C@H]6O)C(C)(C)[C@@H]5CC[C@]43C)[C@H]12 | -21.7 | -31.8 | – | –
3 | COc1cccc(OC)c1NC(=O)[C@]12CC[C@@H](C)[C@H](C)[C@H]1C1=CC[C@@H]3[C@@]4(C)CC[C@H](O[C@@H]5O[C@H](CO)[C@@H](O[C@@H]6O[C@@H](C)[C@H](O)[C@@H](O)[C@H]6O)[C@H](O)[C@H]5O[C@@H]5O[C@@H](C)[C@H](O)[C@@H](O)[C@H]5O)C(C)(C)[C@@H]4CC[C@@]3(C)[C@]1(C)CC2 | 96.8 | 46.8 | 9.84 | selectivity ratio [3]: > 10.2; EC50 (SARS-CoV-2 [4]): > 100 µM; EC50 (SARS-CoV-2 [5]): 11.6 µM; inhibition (SARS-CoV-2 [6]): Active; inhibition (SARS-CoV-2 [7]): Active; EC50 (SARS-CoV-2 [8]): 7.23 µM; EC50 (SARS-CoV-2 [9]): 1.78 µM; inhibition (SARS-CoV-2 [10]): Active; EC50 (SARS-CoV-2 [11]): 7.68 µM; EC50 (SARS-CoV-2 [13]): 2.66 µM
4 | COc1ccccc1NC(=O)[C@]12CC[C@@H](C)[C@H](C)[C@H]1C1=CC[C@@H]3[C@@]4(C)CC[C@H](O[C@@H]5O[C@H](CO)[C@@H](O[C@@H]6O[C@@H](C)[C@H](O)[C@@H](O)[C@H]6O)[C@H](O)[C@H]5O[C@@H]5O[C@@H](C)[C@H](O)[C@@H](O)[C@H]5O)C(C)(C)[C@@H]4CC[C@@]3(C)[C@]1(C)CC2 | – | – | 10.7 | selectivity ratio [3]: 4.05
5 | O=C(/C=C/c1ccc(O)c2oc(-c3ccc(O)c(O)c3)cc12)O[C@H](Cc1ccc(O)c(O)c1)C(=O)O | 98.3 | 80.2 | – | –
6 | COc1ccc(CNC(=O)[C@]23CC[C@@H](C)[C@H](C)[C@H]2C2=CC[C@@H]4[C@@]5(C)CC[C@H](O[C@@H]6O[C@H](CO)[C@@H](O[C@@H]7O[C@@H](C)[C@H](O)[C@@H](O)[C@H]7O)[C@H](O)[C@H]6O[C@@H]6O[C@@H](C)[C@H](O)[C@@H](O)[C@H]6O)C(C)(C)[C@@H]5CC[C@@]4(C)[C@]2(C)CC3)cc1 | 85.7 | 36.3 | 11.8 | selectivity ratio [3]: > 10; EC50 (SARS-CoV-2 [4]): > 100 µM
7 | C[C@H]1[C@H](C)CC[C@]2(C(=O)NC(c3ccccc3)c3ccccc3)CC[C@]3(C)C(=CC[C@@H]4[C@@]5(C)CC[C@H](O[C@@H]6O[C@H](CO)[C@@H](O[C@@H]7O[C@@H](C)[C@H](O)[C@@H](O)[C@H]7O)[C@H](O)[C@H]6O[C@@H]6O[C@@H](C)[C@H](O)[C@@H](O)[C@H]6O)C(C)(C)[C@@H]5CC[C@]43C)[C@H]12 | 1.58 | 0.47 | – | –
8 | C[C@H]1[C@H](C)CC[C@]2(C(=O)NCc3ccccc3)CC[C@]3(C)C(=CC[C@@H]4[C@@]5(C)CC[C@H](O[C@@H]6O[C@H](CO)[C@@H](O[C@@H]7O[C@@H](C)[C@H](O)[C@@H](O)[C@H]7O)[C@H](O)[C@H]6O[C@@H]6O[C@@H](C)[C@H](O)[C@@H](O)[C@H]6O)C(C)(C)[C@@H]5CC[C@]43C)[C@H]12 | 92.5 | 59.2 | 12 | selectivity ratio [3]: > 10; EC50 (SARS-CoV-2 [4]): > 100 µM
9 | C[C@H]1[C@H](C)CC[C@]2(C(=O)Nc3ccc4c(c3)OCCO4)CC[C@]3(C)C(=CC[C@@H]4[C@@]5(C)CC[C@H](O[C@@H]6O[C@H](CO)[C@@H](O[C@@H]7O[C@@H](C)[C@H](O)[C@@H](O)[C@H]7O)[C@H](O)[C@H]6O[C@@H]6O[C@@H](C)[C@H](O)[C@@H](O)[C@H]6O)C(C)(C)[C@@H]5CC[C@]43C)[C@H]12 | 30.4 | -2.49 | – | –
10 | C[C@H]1[C@H](C)CC[C@]2(C(=O)Nc3ccc(Cc4ccccc4)cc3)CC[C@]3(C)C(=CC[C@@H]4[C@@]5(C)CC[C@H](O[C@@H]6O[C@H](CO)[C@@H](O[C@@H]7O[C@@H](C)[C@H](O)[C@@H](O)[C@H]7O)[C@H](O)[C@H]6O[C@@H]6O[C@@H](C)[C@H](O)[C@@H](O)[C@H]6O)C(C)(C)[C@@H]5CC[C@]43C)[C@H]12 | 19.2 | 10.3 | – | –
11 | C[C@H]1[C@H](C)CC[C@]2(C(=O)Nc3ccc4ccccc4c3)CC[C@]3(C)C(=CC[C@@H]4[C@@]5(C)CC[C@H](O[C@@H]6O[C@H](CO)[C@@H](O[C@@H]7O[C@@H](C)[C@H](O)[C@@H](O)[C@H]7O)[C@H](O)[C@H]6O[C@@H]6O[C@@H](C)[C@H](O)[C@@H](O)[C@H]6O)C(C)(C)[C@@H]5CC[C@]43C)[C@H]12 | 14.5 | -7.27 | – | –
12 | C[C@H]1[C@H](C)CC[C@]2(C(=O)Nc3ccc4ncccc4c3)CC[C@]3(C)C(=CC[C@@H]4[C@@]5(C)CC[C@H](O[C@@H]6O[C@H](CO)[C@@H](O[C@@H]7O[C@@H](C)[C@H](O)[C@@H](O)[C@H]7O)[C@H](O)[C@H]6O[C@@H]6O[C@@H](C)[C@H](O)[C@@H](O)[C@H]6O)C(C)(C)[C@@H]5CC[C@]43C)[C@H]12 | 33.1 | 27.4 | – | –
13 | C[C@H]1[C@H](C)CC[C@]2(C(=O)Nc3ccccc3Cl)CC[C@]3(C)C(=CC[C@@H]4[C@@]5(C)CC[C@H](O[C@@H]6O[C@H](CO)[C@@H](O[C@@H]7O[C@@H](C)[C@H](O)[C@@H](O)[C@H]7O)[C@H](O)[C@H]6O[C@@H]6O[C@@H](C)[C@H](O)[C@@H](O)[C@H]6O)C(C)(C)[C@@H]5CC[C@]43C)[C@H]12 | – | – | 12.7 | –
14 | C[C@H]1[C@H](C)CC[C@]2(C(=O)N3CCc4ccccc4C3)CC[C@]3(C)C(=CC[C@@H]4[C@@]5(C)CC[C@H](O[C@@H]6O[C@H](CO)[C@@H](O[C@@H]7O[C@@H](C)[C@H](O)[C@@H](O)[C@H]7O)[C@H](O)[C@H]6O[C@@H]6O[C@@H](C)[C@H](O)[C@@H](O)[C@H]6O)C(C)(C)[C@@H]5CC[C@]43C)[C@H]12 | 58.7 | 32.5 | – | –
15 | C[C@H]1[C@H](C)CC[C@]2(C(=O)Nc3ccc(-c4ccccc4)cc3)CC[C@]3(C)C(=CC[C@@H]4[C@@]5(C)CC[C@H](O[C@@H]6O[C@H](CO)[C@@H](O[C@@H]7O[C@@H](C)[C@H](O)[C@@H](O)[C@H]7O)[C@H](O)[C@H]6O[C@@H]6O[C@@H](C)[C@H](O)[C@@H](O)[C@H]6O)C(C)(C)[C@@H]5CC[C@]43C)[C@H]12 | 27.4 | 16.9 | – | –
16 | C[C@H]1[C@H](C)CC[C@]2(C(=O)NCCc3ccccc3)CC[C@]3(C)C(=CC[C@@H]4[C@@]5(C)CC[C@H](O[C@@H]6O[C@H](CO)[C@@H](O[C@@H]7O[C@@H](C)[C@H](O)[C@@H](O)[C@H]7O)[C@H](O)[C@H]6O[C@@H]6O[C@@H](C)[C@H](O)[C@@H](O)[C@H]6O)C(C)(C)[C@@H]5CC[C@]43C)[C@H]12 | 49.5 | 28.2 | – | –
